From ChEMBL document CHEMBL1145520, “RAS-RAF-MEK-dependent oxidative cell death involving voltage-dependent anion channels” (Nature, 2007) come the findings set out here.

SMILES strings stand for the structures. The source made the active and inactive calls. The rule behind the calls is not given here.

The IC50 is the concentration that gives 50% inhibition. Higher therefore signals lower potency.

Assay [1] concerns BJ. Put plainly: Induction of cell death in human BJ cells expressing TERT, LT, ST and RAS G12V mutant genes cells at 9 uM. Type of assay: functional, cell-based.
Assay [2] deals with BJ. Put plainly: Antitumor activity against human BJ cells expressing TERT, LT, ST and RAS G12V mutant genes assessed as survival relative to control. Type of assay: functional.
Assay [3] has as its system HT-1080. Put plainly: Antitumor activity against human HT1080 cells assessed as survival relative to control. Type of assay: functional.
Assay [4] relates to BJ. Put plainly: Induction of mitochondrial structural integrity loss in human BJ cells expressing TERT, LT, ST and RAS G12V mutant genes cells at 1 uM after 5 hrs. Type of assay: functional, cell-based. The method, boiled down: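 Mitochondria of BJ-TERT/LT/ST/RASV12 cells examined by transmission electron microscopy after staurosporine 1 µM for 5 h. Fixed in 2.5% glutaraldehyde in Sorenson's buffer pH 7.2, post-fixed in 1% OsO4, block-stained with tannic acid, resin-embedded. Thin sections stained with uranyl acetate and lead citrate.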

For assay [5], the system named is BJ. Put plainly: Induction of cytochrome c release in mitochondrial fraction of human BJ cell expressing TERT, LT, ST and RAS G12V mutant genes at 1 uM. Type of assay: functional, cell-based. Summed up: (§1)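 BJ-TERT/LT/ST/RASV12 cells (3 × 10^6 per dish, overnight at 37 °C, 5% CO2) treated with staurosporine 1 µM for 6 h. Cells swollen on ice 15 min in sucrose/HEPES pH 7.5 buffer, lysed through 25-gauge needle. Nuclei removed at 400g, mitochondria pelleted at 10,500g. Cytosolic supernatant and mitochondrial pellet probed for cytochrome c by western blot.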

For assay [6], the system named is BJ. As to the kind of experiment: Induction of cytochrome c release in cytosolic fraction of human BJ cell expressing TERT, LT, ST and RAS G12V mutant genes at 1 uM. Type of assay: functional, cell-based. Summed up:
as §1

In assay [1], `CC(C)NC(=O)N(CCN1CCN(C(=O)COc2ccc(Cl)cc2)CC1)Cc1ccc(F)cc1` returned an IC50 of 10 µM. That is a double-digit micromolar value.
Turning to `N#CC(=C(/N)Sc1ccccc1N)/C(C#N)=C(\N)Sc1ccccc1N`, the values for the Survival in assay [2] and in assay [3] were 82% and 17%, respectively.
For the compound `COc1cccc(-c2cc(=O)c3ccccc3o2)c1N`, the Survival came out at 78% in assay [2] and 26% in assay [3].
Consider `CN[C@@H]1C[C@H]2O[C@@](C)([C@@H]1OC)n1c3ccccc3c3c4c(c5c6ccccc6n2c5c31)C(=O)NC4`, for which, in assay [4], the result was inactive. Also, the result in assay [5] and in assay [6] was Active.
